Where a chain is given by its changes, count along the chain named.
How the values were obtained:
SIRT1 [1] = target: T1, SIRT1 (Homo sapiens, UniProt Q96EB6); test: HPLC-MS/MS SIRT1 deacetylation assay with acetylated peptide substrates; type: biochemical; details: for activation of SIRT1 towards mutant p53 peptide (p53-W): 250 nM 18:1, 10 μM resveratrol, 1 μM SRT1720; for allosteric activation of SIRT1 towards wild-type p53 peptide: p53 peptide lacking hydrophobic residue at +1 or +6
T1 sequence (Q96EB6 1-747): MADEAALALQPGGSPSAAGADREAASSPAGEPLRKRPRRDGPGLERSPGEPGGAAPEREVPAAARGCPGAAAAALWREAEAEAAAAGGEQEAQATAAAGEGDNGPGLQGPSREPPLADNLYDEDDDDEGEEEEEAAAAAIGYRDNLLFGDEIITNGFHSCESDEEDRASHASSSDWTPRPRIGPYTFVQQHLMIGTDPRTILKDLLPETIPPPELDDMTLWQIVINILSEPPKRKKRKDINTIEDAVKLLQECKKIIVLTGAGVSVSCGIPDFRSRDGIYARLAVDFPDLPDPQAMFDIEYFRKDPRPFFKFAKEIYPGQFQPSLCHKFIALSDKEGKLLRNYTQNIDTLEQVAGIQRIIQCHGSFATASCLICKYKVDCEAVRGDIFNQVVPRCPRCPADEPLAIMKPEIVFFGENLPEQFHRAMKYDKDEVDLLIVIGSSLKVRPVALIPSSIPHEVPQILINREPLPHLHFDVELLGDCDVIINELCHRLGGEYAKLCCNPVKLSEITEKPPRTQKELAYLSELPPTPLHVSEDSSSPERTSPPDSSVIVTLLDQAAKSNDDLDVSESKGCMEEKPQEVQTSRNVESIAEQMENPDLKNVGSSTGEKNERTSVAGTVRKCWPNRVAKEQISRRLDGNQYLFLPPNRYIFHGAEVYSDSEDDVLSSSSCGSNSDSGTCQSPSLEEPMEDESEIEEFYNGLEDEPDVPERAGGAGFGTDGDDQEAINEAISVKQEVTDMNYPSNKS
Outline: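 Recombinant SIRT1 (1 μM, E. coli-expressed) incubated with acetylated peptide (0–250 μM) plus fatty acid in 25 mM Tris, pH 8.0, 50 mM NaCl, 1 mM DTT, 1 mM NAD+ for 60 min at 37°C. Deacetylation quantified by HPLC-MS/MS with positive-mode electrospray. Km, Vmax and kcat obtained from Lineweaver-Burk plots.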

SIRT1 [2] = target: T1, SIRT1; test: Intrinsic tryptophan fluorescence quenching binding assay, SIRT1; details: for Kd, SIRT1: tryptophan quenching
SIRT1 [3] = target: T1, SIRT1; test: 1,8-ANS displacement assay, SIRT1; type: binding; details: for Ki, SIRT1: displacement of 1,8-ANS
SIRT1 [4] = target: T1, SIRT1; test: Circular dichroic analysis of SIRT1 secondary structure with ligand; details: for shape of the CD spectrum of SIRT1: addition of ligand
[5] = target: T2, recombinant full-length murine PLIN5 (Mus musculus, UniProt Q8BVZ1); test: Intrinsic tryptophan fluorescence quenching binding assay, PLIN5; details: for binding curve, PLIN5: tryptophan fluorescence
T2 sequence (Q8BVZ1 1-463): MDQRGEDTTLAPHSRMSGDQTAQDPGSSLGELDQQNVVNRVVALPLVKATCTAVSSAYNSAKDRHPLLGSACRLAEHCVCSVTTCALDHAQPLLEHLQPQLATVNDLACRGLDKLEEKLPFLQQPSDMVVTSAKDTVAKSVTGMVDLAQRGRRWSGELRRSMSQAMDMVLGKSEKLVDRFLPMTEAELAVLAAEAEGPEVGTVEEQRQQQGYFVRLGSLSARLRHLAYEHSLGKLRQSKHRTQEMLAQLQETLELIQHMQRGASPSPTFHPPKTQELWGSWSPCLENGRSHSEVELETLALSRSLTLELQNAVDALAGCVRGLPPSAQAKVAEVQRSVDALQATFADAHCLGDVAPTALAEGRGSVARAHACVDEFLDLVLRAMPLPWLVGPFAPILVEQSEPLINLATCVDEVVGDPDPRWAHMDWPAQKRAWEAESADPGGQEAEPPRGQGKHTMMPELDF
Outline: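 Protein at 150 nM in 10 mM NaH2PO4, pH 7.5, titrated with ethanolic fatty acid. Excitation 295 nm, emission scanned 300–400 nm. Signal corrected for buffer-plus-ligand background. ΔF (F0−F) plotted against ligand to give a saturation curve. Kd taken from linear regression of the double-reciprocal transform. PLIN5: untagged full-length murine recombinant protein, n=4.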

PLIN5-pM (S155E) = target: T3, PLIN5-pM (S155E) (Mus musculus, UniProt Q8BVZ1, S155E); test: Tryptophan fluorescence quenching binding assay, PLIN5-pM; parameters: species or system murine
T3 sequence (Q8BVZ1 1-463 S155E): T2 sequence (Q8BVZ1 1-463) with S155E

PLIN5 = target: T4, PLIN5 (Mus musculus, UniProt Q8BVZ1); test: 1,8-ANS displacement assay, PLIN5; type: binding, murine
T4 sequence (Q8BVZ1 1-463): T2 sequence (Q8BVZ1 1-463)
Outline: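 Untagged recombinant PLIN5 (His-MBP tag removed by TEV protease) at 1 μM with 500 nM 1,8-ANS in 50 mM sodium phosphate, pH 7.5, 25°C. Competitor lipids added in increasing amounts, each mixed 60 s before reading fluorescence. I50 taken from the normalized displacement curve. Ki = I50/(1+[L]/KD), using the ANS KD from a Scatchard analysis of a protein titration.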

PGC-1α activity, MEFs = test: PGC-1α luciferase reporter assay in MEFs; type: cell-based, mouse
[6] = acetylated PGC-1α peptide substrate

For `CCCCCCCCCCCCCCCC(=O)O` [16:0, palmitic acid], the “stimulation of SIRT1 deacetylase activity” value (SIRT1 [1]; [6]) was “unable to stimulate”, the “Kd, SIRT1” value (SIRT1 [2]) was “No fatty acid binding was observed” and the “Ki, SIRT1” value (SIRT1 [3]) was “not observed”. For the same compound, the “shape of the CD spectrum of SIRT1” value (SIRT1 [4]) was “did not alter” and the “binding curve, PLIN5” value [5] was “Saturable binding curves”.

With `CCCCCC/C=C\CCCCCCCC(=O)O` [16:1, palmitoleic acid] the “Km of SIRT1 towards the PGC-1α peptide” value (SIRT1 [1]; [6]) was “lowering”, the “SIRT1 catalytic efficiency (Kcat/Km) towards the PGC-1α peptide” value (SIRT1 [1]; [6]) was “increase” and the Kd (SIRT1 [2]) was 0.1 ± 0.003 µM. For the same compound, the Ki (SIRT1 [3]) was 12.5 ± 0.06 µM, the “α-helical content of SIRT1” value (SIRT1 [4]; with ligand, 23% without ligand) was 25.9% and the Kd [5] was 0.082 ± 0.012 µM. For the same compound, the “binding curve, PLIN5” value [5] was “Saturable binding curves”, the Kd (PLIN5-pM (S155E)) was 0.023 ± 0.003 µM and the “increase in binding affinity of PLIN5-pM” value (PLIN5-pM (S155E); PLIN5-pM vs comparator) was 3.4 fold. For the same compound, the Ki (PLIN5) was 9.9 ± 0.07 µM and the “PGC-1α activity with cAMP, individual fatty acid loading” value (PGC-1α activity, MEFs; vs non-loaded or 18:0/16:0 loaded cells) was “synergized with cAMP”.

`CCCCCCCCCCCCCCCCCC(=O)O` [18:0, stearic acid] was tested, and the “stimulation of SIRT1 deacetylase activity” value (SIRT1 [1]; [6]) was “unable to stimulate”, the “Kd, SIRT1” value (SIRT1 [2]) was “No fatty acid binding was observed” and the “Ki, SIRT1” value (SIRT1 [3]) was “not observed”. The “shape of the CD spectrum of SIRT1” value (SIRT1 [4]) was “did not alter”, the “binding curve, PLIN5” value [5] was “Saturable binding curves” and the Ki (PLIN5) was 17.7 ± 0.04 µM.

In the case of `CCCCC/C=C\C/C=C\C/C=C\C/C=C\CCCC(=O)O` [20:4, arachidonic acid], the “binding curve, PLIN5” value [5] is reported as “Saturable binding curves”.

For `CN(C)C(=O)Nc1cccc(-c2ccc(N(C)C)cc2)c1` [ATGLstatin, reference compound], the “effects of β-adrenergic stimulation on PGC-1α activity in 18:1 loaded cells” value (PGC-1α activity, MEFs; 30 μM ATGL inhibitor) was “blocked”.

For `O=C(Nc1ccccc1-c1cn2c(CN3CCNCC3)csc2n1)c1cnc2ccccc2n1` [SRT1720, reference compound], the “activation of SIRT1 towards mutant p53 peptide (p53-W)” value (SIRT1 [1]) was “activated” and the “allosteric activation of SIRT1 towards wild-type p53 peptide” value (SIRT1 [1]) was “did not respond”.

With `Oc1ccc(/C=C/c2cc(O)cc(O)c2)cc1` [resveratrol, reference compound] the “activation of SIRT1 towards mutant p53 peptide (p53-W)” value (SIRT1 [1]) was “activated”, the “allosteric activation of SIRT1 towards wild-type p53 peptide” value (SIRT1 [1]) was “did not respond” and the “activation of PGC-1α in Sirt1 knockout cells rescued with GFP tagged human Sirt1” value (PGC-1α activity, MEFs; Sirt1 knockout MEFs + human Sirt1) was “restored”. The “regulation of PGC-1α in Sirt1 knockout cells rescued with Sirt1-E230K mutant” value (PGC-1α activity, MEFs; Sirt1 knockout MEFs + human Sirt1 E230K) was “did not restore”.
